Bioassay records deposited in PubChem BioAssay by Johns Hopkins Ion Channel Center.
MrgX1 agonist = activates human MrgX1 receptor signaling | Q96LB2 | MrgX1-HEK293 cells, Fluo-4 calcium fluorescence, agonist mode; stronger effect = higher value | B-score at 10 µM | 310,000 tested, 0.44% active;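 active means calcium response B-score plate-corrected fluorescence ratio at least 3 library SD, with starting fluorescence B-score inside 5 SD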
Target sequence (Q96LB2 whole entry, looked up): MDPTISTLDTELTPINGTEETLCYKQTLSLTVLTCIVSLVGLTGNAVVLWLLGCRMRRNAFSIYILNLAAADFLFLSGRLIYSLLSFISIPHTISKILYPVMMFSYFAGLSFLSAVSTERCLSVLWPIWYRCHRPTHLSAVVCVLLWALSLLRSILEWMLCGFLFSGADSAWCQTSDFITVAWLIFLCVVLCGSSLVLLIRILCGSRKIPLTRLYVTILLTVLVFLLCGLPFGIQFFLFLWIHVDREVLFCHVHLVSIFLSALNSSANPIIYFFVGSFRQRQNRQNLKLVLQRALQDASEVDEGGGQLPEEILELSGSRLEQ
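Test system: Stable human MrgX1 HEK293 cell line | Schedule: Overnight plating before 1 h dye loading | Read-out basis: Baseline-normalised fluorescence change ratio, B-scored | Detection: Kinetic calcium dye fluorescence, Fluo-4 NW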
MrgX1 antagonist = antagonists of human MrgX1 receptor; 310,000 tested, 1.3% active; MRGX1-HEK293 calcium flux, Fluo-4, BAM8-22 antagonism; stronger effect = lower value; B-score at 10 µM;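 active means calcium-response B-score plate-corrected more than 3 library SD below zero, starting fluorescence within 5 deviations, no agonist response on first addition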;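 further: peak minus trough fluorescence over baseline after final BAM8-22 challenge near maximal dose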
MrgX1 PAM = human MrgX1 positive allosteric modulation, primary screen | Q96LB2 | AID 588675 | B-score at 10 µM | MrgX1-HEK293, Fluo-4 calcium flux, FDSS; stronger effect = higher value | 310,000 tested, 0.63% active;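 active means plate-corrected calcium response at least 3 library SD above typical, normal starting fluorescence, not activating the receptor alone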;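 further: compound read alongside a low EC10 to EC30 dose of BAM8-22 agonist; peak minus trough fluorescence over baseline measured at the second addition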
RGS4 act = RGS4 potentiation or activation; HEK293 M3R/inducible RGS4, carbachol calcium flux Fluo4; stronger effect = lower value; B-score at 10 µM; 310,000 tested, 0.92% active;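 active means B-score of the integrated calcium signal more than 4 SD below the library mean, with starting fluorescence not abnormally high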;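 further: negative B-score means reduced calcium response which marks RGS4 activation or potentiation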
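Reagent: ECmax carbachol challenge; Test system: M3R-expressing HEK293 line, RGS4 induced by doxycycline; Schedule: overnight RGS4 induction, 30 min dye load 37 °C, 20 min compound RT; Detection: calcium dye Fluo4 fluorescence; Read-out: Agonist-evoked peak-minus-minimum fluorescence over baseline, integrated ratio, B score.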
RGS4 inh = inhibitors of human RGS4 | 310,000 tested, 0.45% active | HEK293 M3R/RGS4 inducible, Fluo-4 calcium flux; stronger effect = higher value; triggered by carbachol at its EC20 | B-score at 10 µM | AID 463165;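 active means B-score, a plate-corrected calcium signal, over three deviations above library mean, with baseline fluorescence within five deviations of library mean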;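 further: RGS4 expression induced by doxycycline in cells with stable M3 receptor; B-score is computed from the integrated fluorescence ratio over baseline after carbachol; higher B-score means a larger calcium signal and so more RGS4 inhibition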
Target sequence (P49798 whole entry, looked up): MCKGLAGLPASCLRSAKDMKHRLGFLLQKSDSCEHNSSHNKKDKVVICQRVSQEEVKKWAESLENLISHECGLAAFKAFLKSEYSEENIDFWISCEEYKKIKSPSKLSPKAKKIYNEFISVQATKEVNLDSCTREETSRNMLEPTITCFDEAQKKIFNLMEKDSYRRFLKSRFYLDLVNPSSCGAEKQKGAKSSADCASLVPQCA
RGS4 block valid = RGS4 inhibitor validation. HEK293 M3R/RGS4, carbachol calcium Fluo-4 fluorescence; carbachol added at its EC20; 0 = buffer wells, 100 = carbachol control. 1,700 tested, 65% active. AID 492999. calcium response, % at 10 µM. shares compounds with RGS4 inh;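 active means duplicate-averaged calcium response above the buffer-only control mean plus 5 SD of those controls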;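 further: integrated fluorescence ratio F max minus min over baseline F0; higher response in RGS4-induced cells means RGS4 inhibition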
RGS4 uninduced = non-induced cell nonspecific activity of RGS4 inhibitors; shares compounds with RGS4 inh; activity (percent), % at 10 µM; 1,900 tested, 20% active; HEK293 M3R non-induced, carbachol calcium Fluo-4; submaximal (EC20) carbachol stimulus; buffer wells 0%, carbachol control wells 100%; call rule not given here;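 further: RGS4 induction absent so cells express M3R without RGS4; higher means more calcium signal and flags a non-specific hit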
M3R basal Ca ctr = second RGS4 inhibitor counter-screen in uninduced cells lacking carbachol; calcium response (agonist-mode artifact), % at 10 µM; 1,900 tested, 22% active; HEK293 M3R/RGS4 non-induced, Fluo-4 calcium, no carbachol; normalised: buffer wells 0%, carbachol wells 100%; shares compounds with RGS4 inh;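 active means duplicate-averaged calcium rise in uninduced cells above buffer wells' mean plus 5 SD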
Hits are given with their value; - = inactive; . = not tested or not shown. Rows were chosen to be rich in hits. Some 3.5% of all compounds tested hit in one or more screens of this group.

SMILES	MrgX1 agonist	MrgX1 antagonist	MrgX1 PAM	RGS4 act	RGS4 inh	RGS4 block valid	RGS4 uninduced	M3R basal Ca ctr
Cc1nnsc1S(=O)c1ccccc1Cl (stereo unspecified)	-	-	-	-	-	.	.	.
COc1ccc(Nc2nc(N3CCOCC3)nc(N3CCOCC3)n2)c(OC)c1	-	-	-	-	-	-	-	-
COc1ccc(C)cc1NS(=O)(=O)c1ccc(NC(=O)CN(c2cc([N+](=O)[O-])ccc2C)S(C)(=O)=O)cc1	-	-	-	-	-	.	-	-
CCO[C@H]1OC(C(=O)N2CCN(C)CC2)=C[C@@H](C2CC2)[C@@H]1CCCO	-	-	-	-	-	.	.	.
Cc1cc(C)n(CCNc2nc3nonc3nc2N2CCCCC2)n1	-	-	-	-	-	.	.	.
c1ccc(-c2ccc(Oc3cc(N4CCOCC4)nc(-c4ccccc4)n3)cc2)cc1	-	-	-	-	-	.	.	.
CC1CC(=O)C2=C(C1)Nc1ncnn1C2c1ccccc1 (stereo unspecified)	-	-	-	-	-	.	.	.
C=CCn1c(C)cc(C(=O)Cn2ncc(Cl)c(Cl)c2=O)c1C	-	-	-	-	-	.	.	.
CC(=N\Nc1ccccc1)/C(=N/O)C(=O)Nc1ccccc1	-	-	-	-	-	.	-	-
CC(=O)Nc1cccc(C(=O)/C=C/c2ccc(Br)cc2)c1	-	-	-	-	7.2	-	-	-
O=C(CCC1CCCCC1)NNC(=O)c1cnccn1	-	-	-	-	8.4	18%	-	-
O=C(NCC1CCCO1)c1cncc(Br)c1 (stereo unspecified)	-	-	-	-	-	.	.	.
COc1cc(NC(=O)C2CCC(CNS(=O)(=O)c3csc(C(N)=O)c3)CC2)cc(OC)c1 (stereo unspecified)	-	-	-	-	-	.	.	.
CCC1(CC)Cc2ccccc2-c2nc(NCCO)[nH]c(=O)c21	-	-	-	-	25.7	101.0%	83.5%	-
Cc1ccc(/C=C/c2nc3ccccc3[nH]2)o1	-	-	-	-	13.6	-	-	-
Cc1nc2ccccc2cc1OCc1ccc(Cl)cc1	-	-	-	-	-	.	.	.
Cc1ccc(/C=C/C(=O)NCCc2c[nH]c3ccccc23)o1	-	-	-	-	-	.	.	.
C=CCOc1ccc(/C=C2/C(=O)ON=C2C)cc1OC	-	-	-	-	9.4	18%	-	16%
O=C1NN(c2ccccc2)C(=O)/C1=C\c1cccc(OC(=O)c2cccs2)c1	27	-	-	-	20	70%	-	-
CC(C)On1c(SC(C)C)nc2ccccc2c1=O	-	-	-	-	-	.	.	.
CC1(C)COC(/C=C/c2ccc([N+](=O)[O-])cc2)=N1	-	-	-	-	5.7	8.0%	29%	-
COc1ccc(OC)c(S(=O)(=O)N2CCCC(C(=O)N3CCOCC3)C2)c1 (stereo unspecified)	-	-	-	-	4.78	-	-	-
Cc1ccc(Nc2ccc(NCc3ccccc3)nn2)cc1C	-	-	-	-	-	.	.	.
O=C(COc1ccc([N+](=O)[O-])cc1)N(C1CCCCC1)C1CCS(=O)(=O)C1 (stereo unspecified)	-	-	-	-	-	.	.	.
COc1ccc(OC)c(-c2nc3ccccc3nc2-c2ccccc2)c1	-	-	-	-	-	-	-	-
CN(C)c1oc(-c2ccccc2[N+](=O)[O-])nc1C#N	-	-	-	-	11	5.0%	-	-
COc1cc2c(cc1OC)C(C)N(S(=O)(=O)c1ccc(Cl)nc1)CC2 (stereo unspecified)	-	-	-	-	-	.	.	.
